This note sets out measurements from ChEMBL document CHEMBL3817745, “Structure-Activity Relationship for the 4(3H)-Quinazolinone Antibacterials” (J Med Chem, 2016).

In brackets after ≈: the same amount, converted by molar mass. Activity calls are given as the source filed them. The calls are words filed in the database; no cut-off is given here.

In data set [1] the test system is Staphylococcus aureus. The data set can be described thus: Antibacterial activity against mecA-positive multidrug resistant Staphylococcus aureus NRS120 incubated for 16 to 20 hrs by microdilution method. Format: functional. For orientation: In broth dilution the organism is exposed to a series of concentrations in liquid medium.
A further data set concerns Plasma. The data set can be described thus: Drug level in plasma of ICR mouse neutropenic thigh model of methicillin-resistant Staphylococcus aureus NRS70 infection at 10 mg/kg, sc tid administered every 8 hrs starting from 1 hr post infection and measured 7 hrs post last dose by UPLC analysis. Format: ADME, organism-based. As to conditions: in vivo, BLD = below limit of detection. The method, boiled down:
(§1)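 Neutropenic thigh model (cyclophosphamide 200 mg/kg ip, NRS70 im), sc doses at 1, 9 and 17 h; at 24 h cardiac blood and uninfected thigh taken (n = 8 per group); thigh homogenate supernatant and plasma acetonitrile-quenched with internal standard, analysed by UPLC with MRM detection.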

Data set [2] deals with Staphylococcus aureus. Put plainly: […] activity against methicillin-susceptible Staphylococcus aureus ATCC 29213. Format: functional. The following applies: read-out: MBC99.9.
In data set [3] the test system is Staphylococcus epidermidis. Put plainly: Antibacterial activity against Staphylococcus epidermidis ATCC 35547 incubated for 16 to 20 hrs by microdilution method. Format: functional. The method, boiled down: (§2)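 CLSI broth microdilution. 2-fold serial dilutions were made in cation-adjusted Mueller–Hinton broth, with 5% lysed horse blood added for Streptococcus strains, in triplicate. Inoculum 5×10^5 CFU/mL. Plates incubated 36 °C for 16–20 h. MIC taken as the lowest concentration visibly inhibiting growth.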

Data set [4] deals with Staphylococcus haemolyticus. The data set can be described thus: Antibacterial activity against Staphylococcus haemolyticus ATCC 29970 incubated for 16 to 20 hrs by microdilution method. Format: functional.
The test system of the next data set is Enterococcus faecium. Put plainly: Antibacterial activity against Enterococcus faecium NCTC 7171 incubated for 16 to 20 hrs by microdilution method. Format: functional. A digest of the protocol:
as §2

Data set [5] in a line: Drug level in uninfected thighs of ICR mouse neutropenic thigh model of methicillin-resistant Staphylococcus aureus NRS70 infection at 10 mg/kg, sc tid administered every 8 hrs starting from 1 hr post infection and measured 7 hrs post last dose by UPLC analysis. The following applies: in vivo, BLD = below limit of detection. Format: ADME, organism-based. A digest of the protocol: as §1

Data set [6] concerns Staphylococcus aureus. The data set can be described thus: […] activity against methicillin-resistant Staphylococcus aureus NRS70. Format: functional. As to conditions: read-out: MBC99.9.
For data set [7], the system named is Staphylococcus aureus. The data set can be described thus: Antibacterial activity against methicillin-resistant Staphylococcus aureus NRS70 in ICR mouse neutropenic thigh infection model assessed as reduction in bacterial load at 10 mg/kg, sc tid administered every 8 hrs starting from 1 hr post infection and measured 7 hrs post last dose. Format: functional, organism-based. A digest of the protocol: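 Female ICR mice (n = 8 per group) made neutropenic with ip cyclophosphamide 200 mg/kg at 4 days and 1 day pre-infection; 100 μL NRS70 (~1×10^6 CFU/mL in brain–heart infusion) injected im into right thigh; sc doses at 1, 9, 17 h; thighs harvested at 24 h, homogenized, plated in triplicate on LB agar; log10 CFU/g.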

In data set [8] the test system is Staphylococcus aureus. The data set can be described thus: […] activity against multidrug resistant Staphylococcus aureus ATCC 27660. Format: functional. As to conditions: read-out: MBC99.9.
For data set [9], the system named is Staphylococcus aureus. The data set can be described thus: Antibacterial activity against mecA-positive multidrug resistant Staphylococcus aureus NRS119 incubated for 16 to 20 hrs by microdilution method. Format: functional.

For the compound `CC(=O)NC[C@H]1CN(c2ccc(N3CCOCC3)c(F)c2)C(=O)O1` [LINEZOLID], the MIC is 32 µg/mL (≈ 94.9 µM) with Staphylococcus aureus [1]; 1 µg/mL (≈ 2.96 µM) in [3]; 2 µg/mL (≈ 5.93 µM) in data set [4]; 2 µg/mL (≈ 5.93 µM) against Enterococcus faecium; 32 µg/mL (≈ 94.9 µM) in the data set on Staphylococcus aureus [9]. The Cp result with Plasma is “BLD”. In addition, the results for the MBC in the data set on Staphylococcus aureus [2], with Staphylococcus aureus [6] and in the data set with Staphylococcus aureus [8] were 16 µg/mL (≈ 47.4 µM), 8 µg/mL (≈ 23.7 µM) and 16 µg/mL (≈ 47.4 µM), respectively. Further, the Drug uptake entry in data set [5] is listed as “BLD”. For the same compound, in the data set on Staphylococcus aureus [7], the result was Active.

In general, MIC refers to the lowest concentration found to suppress growth. Higher therefore signals weaker potency.
